Measurements collected from several papers.
Organism: Staphylococcus aureus
Effect on: microbial growth

CCCCCCC#Cc1cncc(-c2nnc(SCc3cc(C(F)(F)F)cc(C(F)(F)F)c3)n2CCCN)c1
MIC (broth dilution; MRSA): 4 µg/mL

Cc1cc(Nc2nnc(-c3n[nH]c4ccc(C)cc34)s2)cc([N+](=O)[O-])c1
MIC (ATCC29213): 78 µg/mL

COc1cc2cc(CNCCC3CCN(C4CCCC4)CC3)c(SCc3ccccc3)nc2c(OC)c1OC
MIC (broth dilution): > 128 µg/mL

CC(=O)c1ccc2cc(S(=O)(=O)NCc3ccccc3)ccc2c1
MIC (broth dilution; ATCC25923): 40000 µg/mL

COc1cc2cc(CNCCN3CCN(C)CC3)c(SCc3ccccc3)nc2c(OC)c1OC
MIC (broth dilution): 128 µg/mL

CN[C@H](CC(C)C)C(=O)N[C@H]1C(=O)N[C@@H](CC(N)=O)C(=O)N[C@H]2C(=O)N[C@H]3C(=O)N[C@H](C(=O)N[C@H](C(=O)O)c4cc(O)cc(O)c4-c4cc3ccc4O)[C@H](O[C@H]3C[C@](C)(N)[C@@H](O)[C@H](C)O3)c3ccc(c(Cl)c3)Oc3cc2cc(c3O[C@@H]2O[C@H](CO)[C@@H](O)[C@H](O)[C@H]2O[C@H]2C[C@](C)(NCc3ccc(-c4ccc(Cl)cc4)cc3)[C@@H](O)[C@H](C)O2)Oc2ccc(cc2Cl)[C@H]1O
MIC (broth dilution): 2 µM

CN[C@H](CC(C)C)C(=O)N[C@H]1C(=O)N[C@@H](CC(N)=O)C(=O)N[C@H]2C(=O)N[C@H]3C(=O)N[C@H](C(=O)N[C@H](C(=O)O)c4cc(O)cc(O)c4-c4cc3ccc4O)[C@H](O)c3ccc(c(Cl)c3)Oc3cc2cc(c3O[C@@H]2O[C@H](CO)[C@@H](O)[C@H](O)[C@H]2O[C@H]2C[C@](C)(N)[C@H](O)[C@H](C)O2)Oc2ccc(cc2Cl)[C@H]1O
MIC (broth dilution; ATCC29213): 0.67 µM

COc1ccc(N2N=C(C(=O)c3ccc(Nc4cnccn4)cc3)SC2=C(C#N)C#N)cc1
MIC (broth dilution; ATCC25923): 3.12 µg/mL

CCCCCCCCN=c1ccn(CCCCCCCCCCn2ccc(=NCCCCCCCC)cc2)cc1
MIC (MSSA): 0.5 µM

CC[C@H]1OC(=O)[C@H](C)[C@@H](O[C@H]2C[C@@](C)(OC)[C@@H](O)[C@H](C)O2)[C@H](C)[C@@H](O[C@@H]2O[C@H](C)C[C@H](N(C)C)[C@H]2O)[C@](C)(O)C[C@@H](C)/C(=N\OCOCCOC)[C@H](C)[C@@H](O)[C@]1(C)O
MIC (agar dilution; ATCC43300): 16 µg/mL

Cc1ccc2[nH]nc(-c3nnc(Nc4ccc(O)cc4)s3)c2c1
MIC (ATCC29213): 18.3 µg/mL

CC[C@H]1OC(=O)[C@H](C)[C@@H](O[C@H]2C[C@@](C)(OC)[C@@H](O)[C@H](C)O2)[C@H](C)[C@@H](O[C@@H]2O[C@H](C)C[C@H](N(C)C)[C@H]2O)[C@](C)(O)C[C@@H](C)C(=O)[C@H](C)[C@@H](O)[C@]1(C)O
MIC (broth dilution; USA300): > 64 µg/mL

CCCCCCC#Cc1cncc(-c2nnc(SCc3cc([N+](=O)[O-])cc([N+](=O)[O-])c3)n2CCCN)c1
MIC (broth dilution; ATCC29213): 8 µg/mL

CC(=O)NC[C@H]1CN(c2ccc(N3CCOCC3)c(F)c2)C(=O)O1
MIC (agar dilution; ATCC25923): 1 µg/mL

CCCCCCC#Cc1cncc(-c2nnc(SCc3ccc(Cl)cc3)n2CCCN)c1
MIC (broth dilution; MRSA): 4 to 8 µg/mL

Brc1ccc2nc(SCc3ccccc3)c(CNCc3ccc(CN4CCCC4)cc3)cc2c1
MIC (broth dilution): 32 µg/mL

O=C(N[C@H](CO)[C@H](O)c1ccc([N+](=O)[O-])cc1)C(Cl)Cl
MIC (broth dilution; ATCC25923): 6.25 µg/mL

COc1cccc(OC)c1C(=O)N[C@@H]1C(=O)N2[C@@H]1SC(C)(C)[C@@H]2C(=O)O
MIC (broth dilution; ATCCBAA44 BAA44): > 64 µg/mL

CCCCCCC#Cc1cncc(-c2nnc(SCc3cc([N+](=O)[O-])cc([N+](=O)[O-])c3)n2C2CCNCC2)c1
MIC (broth dilution; MRSA): 8 µg/mL

CN1CCN(CCNCc2cc3cc(-c4ccccc4)ccc3nc2SCc2ccccc2)CC1
MIC (broth dilution): 8 µg/mL

CNC(C)C1CCC(N)C(OC2C(N)CC(N)C(OC3OCC(C)(O)C(NC)C3O)C2O)O1 (stereo not drawn)
MIC (broth dilution): 2 µg/mL

N#CC(C#N)=C1SC(C(=O)c2ccc(Nc3cnccn3)cc2)=NN1c1ccc([N+](=O)[O-])cc1
MIC (broth dilution; ATCC25923): 3.12 µg/mL

CN[C@H](CC(C)C)C(=O)N[C@H]1C(=O)N[C@@H](CC(N)=O)C(=O)N[C@H]2C(=O)N[C@H]3C(=O)N[C@H](C(=O)N[C@H](C(=O)O)c4cc(O)cc(O)c4-c4cc3ccc4O)[C@H](O)c3ccc(c(Cl)c3)Oc3cc2cc(c3O[C@@H]2O[C@H](CO)[C@@H](O)[C@H](O)[C@H]2O[C@H]2C[C@](C)(N)[C@H](O)[C@H](C)O2)Oc2ccc(cc2Cl)[C@H]1O
MIC (broth dilution; ATCCBAA44 BAA44): 1 µg/mL

CC(=O)C1=NN(c2ccc([N+](=O)[O-])cc2)C(=C(C#N)C(=O)c2ccc(Nc3cnccn3)cc2)S1
MIC (broth dilution; ATCC25923): 6.25 µg/mL

C=C[C@]1(C)C[C@@H](OC(=O)CS[C@@H]2C[C@H]3CC[C@@H](C2)N3C)[C@]2(C)[C@H](C)CC[C@]3(CCC(=O)[C@H]32)[C@@H](C)[C@@H]1O
MIC (agar dilution; ATCC29213): 0.0625 µg/mL

Cc1ccc2[nH]nc(-c3nnc(Nc4ccc(Cl)c(Cl)c4)s3)c2c1
MIC (ATCC29213): 97.5 µg/mL

N[C@@H](Cc1c[nH]c2ccc(Cl)cc12)C(=O)O
MIC (NEWMAN; 18 h): 200 µM

Cc1ccc2[nH]nc(-c3nnc(Nc4ccc(F)cc4)s3)c2c1
MIC (ATCC29213): 18.3 µg/mL

CCCCCCCCCCCC[N+](C)(C)Cc1ccccc1
MIC (MSSA): 4 µM

CC(=O)NC[C@H]1CN(c2ccc(N3CCOCC3)c(F)c2)C(=O)O1
MIC (broth dilution; ATCCBAA44 BAA44): 0.5 µg/mL

CC1(C)S[C@@H]2[C@H](NC(=O)[C@H](N)c3ccccc3)C(=O)N2[C@H]1C(=O)O
MIC (agar dilution; ATCC29213): 16 µg/mL

C[C@@H](O)[C@H]1C(=O)N2C(C(=O)O)=C(S[C@@H]3CN[C@H](C(=O)N(C)C)C3)[C@H](C)[C@H]12
MIC (ATCC29213 MSSA; drug-resistant strain): 0.06 µg/mL

Cc1ccc2[nH]nc(-c3nnc(Nc4ccc(Cl)cc4)s3)c2c1
MIC (ATCC29213): 44.5 µg/mL

CC[C@H]1OC(=O)[C@H](C)[C@@H](O[C@H]2C[C@@](C)(OC)[C@@H](O)[C@H](C)O2)[C@H](C)[C@@H](O[C@@H]2O[C@H](C)C[C@H](N(C)C)[C@H]2O)[C@](C)(O)C[C@@H](C)CN(C)[C@H](C)[C@@H](O)[C@]1(C)O
MIC (broth dilution; ATCCBAA44 BAA44): > 64 µg/mL

CCCCCCC#Cc1cncc(-c2nnc(SCc3ccc([N+](=O)[O-])o3)n2CCCN)c1
MIC (broth dilution; ATCC29213): > 64 µg/mL

CN[C@H](CC(C)C)C(=O)N[C@H]1C(=O)N[C@@H](CC(N)=O)C(=O)N[C@H]2C(=O)N[C@H]3C(=O)N[C@H](C(=O)N[C@H](C(=O)O)c4cc(O)cc(O)c4-c4cc3ccc4O)[C@H](O)c3ccc(c(Cl)c3)Oc3cc2cc(c3O[C@@H]2O[C@H](CO)[C@@H](O)[C@H](O)[C@H]2O[C@H]2C[C@](C)(N)[C@H](O)[C@H](C)O2)Oc2ccc(cc2Cl)[C@H]1O
MIC (agar dilution; ATCC43300): 2 µg/mL

[H]/N=C(\N/C(=N/[H])NCCCCCCNC(=N)NC(=N)Nc1ccc(Cl)cc1)Nc1ccc(Cl)cc1
MIC (MRSA USA300; drug-resistant strain): 1 µM

CCN1CCC(CCNCc2cc3cc(Br)ccc3nc2SCc2ccccc2)CC1
MIC (broth dilution): 32 µg/mL

COc1c(N2C[C@@H]3CCCN[C@@H]3C2)c(F)cc2c(=O)c(C(=O)O)cn(C3CC3)c12
MIC (agar dilution; ATCC29213): 0.5 µg/mL
